Results taken from publication PMC12166256 (Clinical Pharmacology and Therapeutics, 2025).
Marks after values point to notes of the source that are not given here.

Assays:
[1] = Food effect study: safety and tolerability; assay type: in vivo, human
In short: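 Healthy males aged 18–55 with BMI 18–30 kg/m² were followed through dosing and a 6–8-day follow-up. Checks: physical examination, clinical laboratory tests, vital signs and 12-lead ECG, with adverse events coded in MedDRA. Events of special interest: ALT ≥2×ULN, QTcF ≥500 ms, Grade ≥2 photosensitivity, symptomatic overdose. Treatment-emergent events were summarised descriptively by organ class, preferred term and dose level for all exposed participants.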

sTNFα = sTNFα (Homo sapiens, UniProt P01375); experiment: sTNFα target occupancy, ex vivo zymosan stimulation of blood, ELISA; assay type: in vivo
sTNFα, sequence (P01375 77-233 limits assumed): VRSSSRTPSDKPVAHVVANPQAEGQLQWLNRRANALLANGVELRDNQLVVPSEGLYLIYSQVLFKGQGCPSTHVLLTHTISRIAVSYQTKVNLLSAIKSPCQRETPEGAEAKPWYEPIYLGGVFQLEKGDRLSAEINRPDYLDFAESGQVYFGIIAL
In short: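 Blood came from the 400 and 600 mg single-dose cohorts (pre-dose and 3 h post-dose) and all multiple-dose cohorts (pre-dose Day 1; pre-dose and 3 h Day 14). It was stimulated ex vivo with zymosan. ELISA measured total and compound-occupied TNFα to derive percent occupancy and percent change from baseline, summarised descriptively by group and time point.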

[2] = SAD study: plasma pharmacokinetics; assay type: in vivo, human; details: for plasma concentrations: SAD 5 mg, below the LLOQ
In short: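 Healthy males aged 18–55 got single oral doses in six SAD cohorts (5–600 mg), 6 active and 2 placebo per cohort, all fasted. Plasma was drawn pre-dose and at 1, 2, 3, 4, 6, 8, 12, 18, 24, 36, 48, 60 and 72 h; 96 h only for dose levels 4–6. LC–MS/MS, LLOQ 2 ng/mL. Non-compartmental parameters; AUC excluded when extrapolation exceeded 30%.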

[3] = cited from earlier work

- sTNFα occupancy, mean (sTNFα; MAD 100 mg BID, D14 0 h): 103.1%
- sTNFα occupancy, median (sTNFα; MAD 100 mg BID, D14 0 h): 104.0%
- sTNFα occupancy, mean (sTNFα; MAD 100 mg BID, D14 3 h): 104.9%
- sTNFα occupancy, median (sTNFα; MAD 100 mg BID, D14 3 h): 105.3%
- sTNFα occupancy, mean (sTNFα; MAD 100 mg QD, D14 0 h): 95.0%
- sTNFα occupancy, median (sTNFα; MAD 100 mg QD, D14 0 h): 96.8%
- sTNFα occupancy, mean (sTNFα; MAD 100 mg QD, D14 3 h): 97.2%
- sTNFα occupancy, median (sTNFα; MAD 100 mg QD, D14 3 h): 98.4%
- sTNFα occupancy, mean (sTNFα; MAD 200 mg BID, D14 0 h): 101.1%
- sTNFα occupancy, median (sTNFα; MAD 200 mg BID, D14 0 h): 101.8%
- sTNFα occupancy, mean (sTNFα; MAD 200 mg BID, D14 3 h): 105.2%
- sTNFα occupancy, median (sTNFα; MAD 200 mg BID, D14 3 h): 106.6%
- sTNFα occupancy, mean (sTNFα; MAD 300 mg BID, D14 0 h): 101.3%
- sTNFα occupancy, median (sTNFα; MAD 300 mg BID, D14 0 h): 101.8%
- sTNFα occupancy, mean (sTNFα; MAD 300 mg BID, D14 3 h): 99.8%
- sTNFα occupancy, median (sTNFα; MAD 300 mg BID, D14 3 h): 102.8%
- sTNFα target occupancy (sTNFα; SAD 400 mg and 600 mg cohorts, 3 hours after dosing): ~ 100%
- sTNFα occupancy, mean (sTNFα; SAD 400 mg, D1 3 h): 102.2%
- sTNFα occupancy, median (sTNFα; SAD 400 mg, D1 3 h): 105.3%
- sTNFα occupancy, mean (sTNFα; SAD 600 mg, D1 3 h): 109.3%
- sTNFα occupancy, median (sTNFα; SAD 600 mg, D1 3 h): 109.2%
- plasma concentrations [2]: < 2 ng/mL
- C max, geometric mean ([2]; SAD 20 mg fasted): (5.12) [24] ng/mL
- C max, mean ± SD ([2]; SAD 20 mg fasted): 5.25 ± 1.24 ng/mL
- t last, median ([2]; SAD 20 mg fasted): 18.05 h
- t max, median ([2]; SAD 20 mg fasted): 5.00 h
- AUC (0 to infinity), mean ([2]; SAD 20 mg fasted, n = 1): 101 ^b ± NC ng·h/mL
- t 1/2z, geometric mean ([2]; SAD 20 mg fasted, n = 5): (13.6) [48] h
- t 1/2z, mean ([2]; SAD 20 mg fasted, n = 5): 15.0 ^c ± 7.21 h
- AUC (0 to infinity), geometric mean ([2]; SAD 60 mg fasted): (409) [25] ng·h/mL
- AUC (0 to infinity), mean ± SD ([2]; SAD 60 mg fasted): 420 ± 103 ng·h/mL
- C max, geometric mean ([2]; SAD 60 mg fasted): (20.5) [24] ng/mL
- C max, mean ± SD ([2]; SAD 60 mg fasted): 21.0 ± 5.08 ng/mL
- t 1/2z, geometric mean ([2]; SAD 60 mg fasted): (20.9) [28] h
- t 1/2z, mean ± SD ([2]; SAD 60 mg fasted): 21.6 ± 6.14 h
- t last, median ([2]; SAD 60 mg fasted): 48.00 h
- t max, median ([2]; SAD 60 mg fasted): 2.50 h
- AUC (0 to infinity), geometric mean ([2]; SAD 180 mg fasted): (2,330) [32] ng·h/mL
- AUC (0 to infinity), mean ± SD ([2]; SAD 180 mg fasted): 2,450 ± 782 ng·h/mL
- C max, geometric mean ([2]; SAD 180 mg fasted): (117) [36] ng/mL
- C max, mean ± SD ([2]; SAD 180 mg fasted): 122 ± 43.7 ng/mL
- t 1/2z, geometric mean ([2]; SAD 180 mg fasted): (27.1) [17] h
- t 1/2z, mean ± SD ([2]; SAD 180 mg fasted): 27.4 ± 4.74 h
- t last, median ([2]; SAD 180 mg fasted): 96.21 h
- t max, median ([2]; SAD 180 mg fasted): 2.50 h
- AUC (0 to infinity), geometric mean ([2]; SAD 400 mg fasted): (4,220) [49] ng·h/mL
- AUC (0 to infinity), mean ± SD ([2]; SAD 400 mg fasted): 4,580 ± 2,240 ng·h/mL
- C max, geometric mean ([2]; SAD 400 mg fasted): (261) [49] ng/mL
- C max, mean ± SD ([2]; SAD 400 mg fasted): 285 ± 139 ng/mL
- t 1/2z, geometric mean ([2]; SAD 400 mg fasted): (24.0) [26] h
- t 1/2z, mean ± SD ([2]; SAD 400 mg fasted): 24.7 ± 6.47 h
- t last, median ([2]; SAD 400 mg fasted): 96.16 h
- t max, median ([2]; SAD 400 mg fasted): 3.00 h
- AUC (0 to infinity), geometric mean ([2]; SAD 600 mg fasted): (8,900) [37] ng·h/mL
- AUC (0 to infinity), mean ± SD ([2]; SAD 600 mg fasted): 9,640 ± 3,540 ng·h/mL
- C max, geometric mean ([2]; SAD 600 mg fasted): (483) [39] ng/mL
- C max, mean ± SD ([2]; SAD 600 mg fasted): 525 ± 206 ng/mL
- t 1/2z, geometric mean ([2]; SAD 600 mg fasted): (23.9) [22] h
- t 1/2z, mean ± SD ([2]; SAD 600 mg fasted): 24.4 ± 5.43 h
- t last, median ([2]; SAD 600 mg fasted): 96.01 h
- t max, median ([2]; SAD 600 mg fasted): 3.00 h
SMILES: CN1C(=O)c2cccc(OC(F)F)c2[C@H]2C[C@@H]1c1nc3ccc(-c4cnc(C5(N)CCC5)nc4)cc3n12 [Balinatunfib]
- Neutropenia TEAE, participants ([1]; 200 mg fed, N = 6): 0 n (%)
- Skin and subcutaneous tissue disorders TEAE, events ([1]; 200 mg fed, N = 6): 0
- Skin and subcutaneous tissue disorders TEAE, participants ([1]; 200 mg fed, N = 6): 0 n (%)
- Tendonitis TEAE, events ([1]; 200 mg fed, N = 6): 1
- Tendonitis TEAE, participants ([1]; 200 mg fed, N = 6): 1 (16.7) n (%)
- Grade ≥ 3 TEAE, treatment-emergent SAEs, AESIs ([1]; food effect study): No participants
- plasma concentrations ([2]; listed as balinatunfib): In the SAD study, all doses were administered under fasted conditions. The PK parameters were not calculable for any participant receiving a single dose of 5 mg balinatunfib, as all concentrations were below the LLOQ (2 ng/mL).
- bioavailability ([3]; across animal species): moderate to high
- fraction unbound ([3]; preclinical studies): high
- tissue distribution ([3]; preclinical studies): high
